Measurements of several laboratories.
Protocols differ between the studies behind these lines.
Observed: DPPH scavenging

O=S(=O)(Nc1nccs1)c1ccc(N=NN(O)c2ccccc2)cc1  inhibition (absorbance; 180 µg/mL): 34.2%
Cc1ccc(C(C)C)cc1NC(=O)COC(=O)c1ccc(O)c(O)c1  inhibition (100 µg/mL): 91.8%
COc1cc(C=CC(=O)CC(c2ccc(N(C)C)cc2)n2ccnc2)ccc1O (stereo not drawn)  inhibition (50 µg/mL): 65.2%
Cc1ccc(C(C)C)cc1NC(=O)COC(=O)/C=C/c1ccc(Cl)cc1  inhibition (100 µg/mL): 7.5%
Cc1ccc(N(O)N=Nc2ccc(S(=O)(=O)Nc3onc(C)c3C)cc2)cc1  inhibition (absorbance; 300 µg/mL): 32.6%
COc1cc(C=Cc2cc(-c3ccc(N(C)C)cc3)nc(O)n2)ccc1O  inhibition (12.5 µg/mL): 39.4%
Oc1ccc(Br)cc1C=NCCN1CCOCC1  inhibition (absorbance; 160 µM): 36.5%
O=C1O[C@H]([C@@H](O)CO)C(O)=C1O  inhibition (25 µg/mL): 57.2%
O=C1O[C@H]([C@@H](O)CO)C(O)=C1O  inhibition (absorbance; 120 µM): 59%
Cc1ccc(C(C)C)cc1NC(=O)COC(=O)c1ccc(O)cc1O  inhibition (100 µg/mL): 2.4%
CCN(O)N=Nc1ccc(S(=O)(=O)Nc2onc(C)c2C)cc1  inhibition (absorbance; 180 µg/mL): 22.5%
COc1cc(C=CC(=O)CC(c2ccc([N+](=O)[O-])cc2)n2ccnc2)ccc1O (stereo not drawn)  inhibition (25 µg/mL): 50.7%
Cc1cc(NS(=O)(=O)c2ccc(N=NN(O)c3ccccc3)cc2)no1  inhibition (absorbance; 20 µg/mL): 21.8%
Cc1ccc(C(C)C)cc1NC(=O)COC(=O)c1cc(O)cc(O)c1  inhibition (100 µg/mL): 7.12%
CCN(O)N=Nc1ccc(S(=O)(=O)Nc2nccs2)cc1  inhibition (absorbance; 20 µg/mL): 6.63%
COc1cc(C=Cc2cc(-c3ccccc3)nc(O)n2)ccc1O  inhibition (25 µg/mL): 50%
Cc1ccc(C(C)C)cc1NC(=O)COC(=O)/C=C/c1ccccc1  inhibition (100 µg/mL): 1.39%
Cc1ccc(N(O)N=Nc2ccc(S(=O)(=O)Nc3cc(C)on3)cc2)cc1  inhibition (absorbance; 60 µg/mL): 19.9%
